Measured values: ChEMBL document CHEMBL3860038, “Discovery of (R,E)-N-(7-Chloro-1-(1-[4-(dimethylamino)but-2-enoyl]azepan-3-yl)-1H-benzo[d]imidazol-2-yl)-2-methylisonicotinamide (EGF816), a Novel, Potent, and WT Sparing Covalent Inhibitor of Oncogenic (L858R, ex19del) and Resistant (T790M) EGFR Mutants for the Treatment of EGFR Mutant …” (J Med Chem, 2016)
≈ marks a conversion by molar mass, not a printed value.

Assays:
[1] = target: T1, Epidermal growth factor receptor (Homo sapiens, UniProt P00533, L858R/T790M); assay: Inhibition of N-terminal 6x-HIS-tagged human recombinant EGFR (696 to 1022 residues) L858R/T790M mutant expressed in Sf9 cells pre-incubated for 0 mins followed by 1 mM ATP addition by HTRF assay
Outline: (§1)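 HTRF kinase assay on the EGFR L858R-T790M kinase domain at 1 mM ATP. Compound with either no preincubation or a 90 min enzyme/compound preincubation.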

[2] = target: T1, Epidermal growth factor receptor; assay: Inhibition of N-terminal 6x-HIS-tagged human recombinant EGFR (696 to 1022 residues) L858R/T790M mutant expressed in Sf9 cells pre-incubated for 90 mins followed by 1 mM ATP addition by HTRF assay; outline: as §1
[3] = Inhibition of EGFR E746 to A750 deletion mutant phosphorylation in human patient derived HCC827 cells incubated for 3 hrs by ELISA method; type: cell-based; details: HCC827, 3 h
Outline: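 HCC827 cells plated at 7500/well in 5% FBS/RPMI and left overnight at 37 °C. Then 3 h with a 12-point compound dilution series, no EGF stimulation. Lysed in Triton/protease/phosphatase-inhibitor buffer. Phospho-EGFR (Y1173) read by sandwich ELISA: anti-EGFR capture, anti-phospho-EGFR, anti-rabbit-HRP, chemiluminescence. IC50 from at least duplicates.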

[4] = Glutathione reactivity assessed as GSH adduct formation incubated for 1 hr using 10 mM glutathione
Outline: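 Compound incubated 1 h with 10 mM glutathione; GSH adduct formation measured.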

[5] = target: T2, Epidermal growth factor receptor (Homo sapiens, UniProt P00533); assay: Inhibition of N-terminal 6x-HIS-tagged wild type human recombinant EGFR (696 to 1022 residues) expressed in Sf9 cells pre-incubated for 90 mins followed by 10 uM ATP addition by HTRF assay
[6] = target: T1, Epidermal growth factor receptor; assay: Inhibition of N-terminal 6x-HIS-tagged human recombinant EGFR (696 to 1022 residues) L858R/T790M mutant expressed in Sf9 cells pre-incubated for 90 mins followed by 10 uM ATP addition by HTRF assay
[7] = target: T3, Epidermal growth factor receptor (Homo sapiens, UniProt P00533, L858R); assay: Inhibition of N-terminal 6x-HIS-tagged human recombinant EGFR (696 to 1022 residues) L858R mutant expressed in Sf9 cells pre-incubated for 90 mins followed by 10 uM ATP addition by HTRF assay
[8] = target: T1, Epidermal growth factor receptor; assay: Inhibition of EGFR L858R/T790M mutant phosphorylation in human patient derived H1975 cells incubated for 3 hrs by ELISA method; type: cell-based
[9] = target: Cytochrome P450 2D6 (Homo sapiens, UniProt P10635); assay: Inhibition of CYP2D6 (unknown origin); type: ADME
[10] = Aqueous solubility of the compound at pH 6.8; type: physicochemical
[11] = target: Cytochrome P450 3A4 (Homo sapiens, UniProt P08684); assay: Inhibition of CYP3A4 (unknown origin); type: ADME
[12] = Intrinsic clearance in human liver microsomes; type: ADME; details: read-out: CLH
[13] = Oral bioavailability in balb/c mouse at 20 mg/kg by liquid chromatography-tandem mass spectrometry; type: ADME, organism-based; details: in vivo
Outline: (§2)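 Rodent PK in male balb/c mice and male Wistar rats; plasma drug levels by LC-MS/MS. Mouse oral dosing at 20 mg/kg, with compounds given as a 0.5% methylcellulose/0.5% Tween 80 suspension or as solutions (PEG300/D5W, or ethanol/PEG300 with Solutol or D5W), depending on compound.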

[14] = target: T2, Epidermal growth factor receptor; assay: Inhibition of wild type EGFR phosphorylation in human HaCaT cells incubated for 3 hrs by ELISA method; type: cell-based
[15] = target: Cytochrome P450 2C9 (Homo sapiens, UniProt P11712); assay: Inhibition of CYP2C9 (unknown origin); type: ADME
[16] = AUC in balb/c mouse at 20 mg/kg, po by liquid chromatography-tandem mass spectrometry; type: ADME, organism-based; details: in vivo; outline: as §2
[17] = target: T3, Epidermal growth factor receptor; assay: Inhibition of EGFR L858R mutant phosphorylation in human patient derived H3255 cells incubated for 3 hrs by ELISA method; type: cell-based
[18] = Intrinsic clearance in mouse liver microsomes; type: ADME; details: read-out: CLH
[19] = Clearance in balb/c mouse at 5 mg/kg, iv by liquid chromatography-tandem mass spectrometry; type: ADME, organism-based; details: in vivo; outline: as §2
[20] = Time duration during which free plasma concentration stays above in-vitro IC50 level in human NCI-H1975 cells xenografted Foxn1 nude mouse at 20 mg/kg, po qd for 5 days; type: ADME, organism-based; details: in vivo, 120 h
Outline: (§3)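 H1975 xenografts in Foxn1 nude mice, oral dosing once daily for 5 days. Plasma sampled after the last dose on day 5, at 30 min, 3 h, 7 h and 24 h. Free drug exposure was compared with in vitro cellular IC50 across the dosing interval.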

[21] = Antitumor activity against human NCI-H1975 cells xenografted in Foxn1 nude mouse assessed as reduction in tumor volume at 50 mg/kg, po qd for 5 days relative to untreated control; type: functional
Outline: (§4)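 Female Foxn1 nude mice, H1975 cells inoculated subcutaneously. Randomized into groups once tumors reached 150−200 mm³, then dosed by oral gavage once daily for 5 days in 0.5% MC/0.5% Tween80 suspension (10 μL/g). Tumor volumes by caliper, (length × width × width)/2. %T/C = 100 × ΔT/ΔC, or % regression = 100 × ΔT/T_initial when ΔT < 0. Body weight recorded daily.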

[22] = Antitumor activity against human NCI-H1975 cells xenografted in Foxn1 nude mouse assessed as reduction in tumor volume at 20 mg/kg, po qd for 5 days relative to untreated control; type: functional; outline: as §4
[23] = test system: Mus musculus; assay: Toxicity in human NCI-H1975 cells xenografted Foxn1 nude mouse assessed as change in body weight at 50 mg/kg, po qd for 5 days (reference value: […]); type: organism-based; details: in vivo, 120 h
[24] = test system: Mus musculus; assay: Toxicity in human NCI-H1975 cells xenografted Foxn1 nude mouse assessed as change in body weight at 20 mg/kg, po qd for 5 days (reference value: […]); type: organism-based; details: in vivo, 120 h
[25] = Antitumor activity against human NCI-H1975 cells xenografted in Foxn1 nude mouse assessed as reduction in tumor volume at 25 mg/kg, po qd for 5 days relative to untreated control; type: functional; outline: as §4
[26] = test system: Mus musculus; assay: Toxicity in human NCI-H1975 cells xenografted Foxn1 nude mouse assessed as change in body weight at 25 mg/kg, po qd for 5 days (reference value: […]); type: organism-based; details: in vivo, 120 h
[27] = Time duration during which free plasma concentration stays above in-vitro IC50 level in human NCI-H1975 cells xenografted Foxn1 nude mouse at 25 mg/kg, po qd for 5 days; type: ADME, organism-based; details: in vivo, 120 h; outline: as §3

T3 sequence (P00533 25-1210 L858R limits assumed): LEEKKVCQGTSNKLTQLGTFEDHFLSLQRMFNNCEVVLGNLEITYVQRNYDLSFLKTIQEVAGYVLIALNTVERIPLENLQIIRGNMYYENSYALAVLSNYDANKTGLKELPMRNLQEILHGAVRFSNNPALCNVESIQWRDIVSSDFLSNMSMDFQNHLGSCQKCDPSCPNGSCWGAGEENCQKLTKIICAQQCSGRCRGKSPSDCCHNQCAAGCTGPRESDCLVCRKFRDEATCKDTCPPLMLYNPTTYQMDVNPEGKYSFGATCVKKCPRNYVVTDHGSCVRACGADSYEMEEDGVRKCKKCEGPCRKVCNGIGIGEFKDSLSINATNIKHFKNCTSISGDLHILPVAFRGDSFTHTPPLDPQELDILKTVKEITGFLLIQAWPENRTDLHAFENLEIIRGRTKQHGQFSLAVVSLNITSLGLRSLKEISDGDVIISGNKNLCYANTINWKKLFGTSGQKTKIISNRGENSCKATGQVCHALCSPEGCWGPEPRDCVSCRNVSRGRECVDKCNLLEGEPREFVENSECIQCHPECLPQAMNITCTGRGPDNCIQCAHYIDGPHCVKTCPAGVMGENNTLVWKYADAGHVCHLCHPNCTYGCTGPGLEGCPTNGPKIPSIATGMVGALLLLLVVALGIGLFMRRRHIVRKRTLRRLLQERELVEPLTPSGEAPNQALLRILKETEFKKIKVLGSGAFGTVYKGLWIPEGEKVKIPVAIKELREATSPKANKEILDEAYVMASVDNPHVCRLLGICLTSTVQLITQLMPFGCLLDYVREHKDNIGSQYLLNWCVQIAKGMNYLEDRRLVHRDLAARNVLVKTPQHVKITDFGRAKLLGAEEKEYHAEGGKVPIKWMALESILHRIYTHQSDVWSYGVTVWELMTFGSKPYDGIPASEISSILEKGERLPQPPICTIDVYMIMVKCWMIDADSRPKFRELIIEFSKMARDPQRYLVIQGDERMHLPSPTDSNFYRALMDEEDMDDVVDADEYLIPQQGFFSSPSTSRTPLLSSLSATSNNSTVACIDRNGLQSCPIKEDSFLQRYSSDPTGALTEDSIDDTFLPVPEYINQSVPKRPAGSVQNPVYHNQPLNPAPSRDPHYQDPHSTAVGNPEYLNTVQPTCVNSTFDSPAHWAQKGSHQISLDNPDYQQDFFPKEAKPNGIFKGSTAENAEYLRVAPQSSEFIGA
T2 sequence (P00533 whole entry, the tested form may be a part): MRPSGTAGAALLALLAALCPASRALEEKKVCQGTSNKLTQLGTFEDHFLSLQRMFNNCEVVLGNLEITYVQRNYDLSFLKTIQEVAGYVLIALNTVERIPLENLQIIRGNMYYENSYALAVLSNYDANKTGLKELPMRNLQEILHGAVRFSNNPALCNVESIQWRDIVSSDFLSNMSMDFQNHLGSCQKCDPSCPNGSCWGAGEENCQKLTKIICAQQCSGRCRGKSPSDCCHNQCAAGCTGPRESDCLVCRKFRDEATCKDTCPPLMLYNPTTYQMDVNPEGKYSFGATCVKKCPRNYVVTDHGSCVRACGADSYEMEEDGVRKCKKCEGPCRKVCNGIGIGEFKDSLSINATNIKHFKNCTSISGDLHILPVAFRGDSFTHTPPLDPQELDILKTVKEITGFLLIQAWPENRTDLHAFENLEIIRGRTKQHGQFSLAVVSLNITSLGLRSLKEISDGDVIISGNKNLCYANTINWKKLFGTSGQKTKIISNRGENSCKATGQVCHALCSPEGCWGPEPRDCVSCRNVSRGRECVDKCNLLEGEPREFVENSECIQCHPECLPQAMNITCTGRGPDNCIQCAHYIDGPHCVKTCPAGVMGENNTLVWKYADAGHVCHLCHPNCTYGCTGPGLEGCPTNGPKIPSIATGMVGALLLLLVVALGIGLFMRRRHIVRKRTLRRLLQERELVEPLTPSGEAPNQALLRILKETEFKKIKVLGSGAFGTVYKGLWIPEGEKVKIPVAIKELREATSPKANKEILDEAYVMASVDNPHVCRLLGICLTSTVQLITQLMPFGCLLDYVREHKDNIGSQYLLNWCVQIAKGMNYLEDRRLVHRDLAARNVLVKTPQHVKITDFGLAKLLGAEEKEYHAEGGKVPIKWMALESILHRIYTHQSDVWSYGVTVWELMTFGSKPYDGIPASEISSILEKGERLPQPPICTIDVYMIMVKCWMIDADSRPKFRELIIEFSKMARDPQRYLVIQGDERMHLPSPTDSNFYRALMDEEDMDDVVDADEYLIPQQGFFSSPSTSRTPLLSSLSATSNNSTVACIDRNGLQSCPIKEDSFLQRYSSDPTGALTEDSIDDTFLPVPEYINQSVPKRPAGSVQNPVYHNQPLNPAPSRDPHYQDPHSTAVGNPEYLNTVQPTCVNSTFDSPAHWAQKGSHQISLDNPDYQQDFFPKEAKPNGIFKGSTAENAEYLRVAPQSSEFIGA
T1 sequence (P00533 25-1210 T790M/L858R limits assumed): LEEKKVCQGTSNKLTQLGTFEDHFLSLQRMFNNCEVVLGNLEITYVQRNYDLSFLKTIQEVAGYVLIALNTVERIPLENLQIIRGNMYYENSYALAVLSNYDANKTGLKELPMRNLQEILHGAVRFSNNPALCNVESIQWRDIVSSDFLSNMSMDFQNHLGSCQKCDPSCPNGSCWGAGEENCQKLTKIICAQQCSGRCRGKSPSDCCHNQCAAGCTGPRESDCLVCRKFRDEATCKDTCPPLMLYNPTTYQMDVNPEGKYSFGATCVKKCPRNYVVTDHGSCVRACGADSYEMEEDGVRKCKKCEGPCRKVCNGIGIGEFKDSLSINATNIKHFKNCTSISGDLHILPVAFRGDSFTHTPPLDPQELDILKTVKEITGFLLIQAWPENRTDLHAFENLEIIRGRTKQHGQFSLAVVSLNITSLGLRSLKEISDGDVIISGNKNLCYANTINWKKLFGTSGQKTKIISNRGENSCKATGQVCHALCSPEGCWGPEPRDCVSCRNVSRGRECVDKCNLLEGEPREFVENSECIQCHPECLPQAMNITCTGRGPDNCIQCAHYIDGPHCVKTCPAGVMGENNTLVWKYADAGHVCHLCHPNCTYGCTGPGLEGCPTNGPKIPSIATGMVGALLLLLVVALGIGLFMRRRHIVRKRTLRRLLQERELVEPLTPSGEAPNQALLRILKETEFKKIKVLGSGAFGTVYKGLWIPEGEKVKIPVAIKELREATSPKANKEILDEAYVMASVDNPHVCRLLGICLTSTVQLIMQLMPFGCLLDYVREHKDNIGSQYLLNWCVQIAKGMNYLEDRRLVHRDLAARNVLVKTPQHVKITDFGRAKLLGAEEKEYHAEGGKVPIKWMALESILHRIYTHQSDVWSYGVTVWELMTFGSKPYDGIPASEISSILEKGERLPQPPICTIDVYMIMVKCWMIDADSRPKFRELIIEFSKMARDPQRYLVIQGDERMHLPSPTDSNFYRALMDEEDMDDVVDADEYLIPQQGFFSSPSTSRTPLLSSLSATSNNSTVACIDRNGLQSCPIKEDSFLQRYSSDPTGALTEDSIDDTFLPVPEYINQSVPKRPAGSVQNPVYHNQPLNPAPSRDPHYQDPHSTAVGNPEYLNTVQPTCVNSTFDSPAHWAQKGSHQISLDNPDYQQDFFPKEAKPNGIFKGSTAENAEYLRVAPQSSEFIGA
Chain of Cytochrome P450 2D6 (P10635 whole entry): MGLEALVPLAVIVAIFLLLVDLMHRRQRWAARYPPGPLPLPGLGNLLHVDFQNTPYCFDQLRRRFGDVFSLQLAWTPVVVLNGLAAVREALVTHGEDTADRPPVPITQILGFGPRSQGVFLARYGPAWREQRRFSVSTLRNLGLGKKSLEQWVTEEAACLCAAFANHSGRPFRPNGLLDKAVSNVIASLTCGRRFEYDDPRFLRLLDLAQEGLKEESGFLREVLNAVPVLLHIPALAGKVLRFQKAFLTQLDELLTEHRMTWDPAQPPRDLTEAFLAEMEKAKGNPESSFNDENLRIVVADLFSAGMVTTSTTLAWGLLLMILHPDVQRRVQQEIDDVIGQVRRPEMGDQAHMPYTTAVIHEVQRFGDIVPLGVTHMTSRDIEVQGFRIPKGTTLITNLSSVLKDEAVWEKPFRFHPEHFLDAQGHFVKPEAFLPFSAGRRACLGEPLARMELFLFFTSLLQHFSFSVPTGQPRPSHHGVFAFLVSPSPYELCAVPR
Chain of Cytochrome P450 2C9 (P11712 whole entry): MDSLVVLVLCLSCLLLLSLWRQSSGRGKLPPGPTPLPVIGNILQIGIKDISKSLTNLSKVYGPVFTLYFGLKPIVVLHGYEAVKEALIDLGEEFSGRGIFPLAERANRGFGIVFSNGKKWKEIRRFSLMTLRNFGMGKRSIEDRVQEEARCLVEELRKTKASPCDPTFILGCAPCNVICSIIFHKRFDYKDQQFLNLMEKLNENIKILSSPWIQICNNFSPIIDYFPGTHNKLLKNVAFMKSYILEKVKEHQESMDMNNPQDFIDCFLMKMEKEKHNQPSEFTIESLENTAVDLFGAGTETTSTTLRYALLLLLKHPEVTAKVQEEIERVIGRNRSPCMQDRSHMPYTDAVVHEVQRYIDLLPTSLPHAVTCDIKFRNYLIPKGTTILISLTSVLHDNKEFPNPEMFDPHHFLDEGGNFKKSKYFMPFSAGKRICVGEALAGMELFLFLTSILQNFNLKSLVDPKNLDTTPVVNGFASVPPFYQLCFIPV
Chain of Cytochrome P450 3A4 (P08684 whole entry): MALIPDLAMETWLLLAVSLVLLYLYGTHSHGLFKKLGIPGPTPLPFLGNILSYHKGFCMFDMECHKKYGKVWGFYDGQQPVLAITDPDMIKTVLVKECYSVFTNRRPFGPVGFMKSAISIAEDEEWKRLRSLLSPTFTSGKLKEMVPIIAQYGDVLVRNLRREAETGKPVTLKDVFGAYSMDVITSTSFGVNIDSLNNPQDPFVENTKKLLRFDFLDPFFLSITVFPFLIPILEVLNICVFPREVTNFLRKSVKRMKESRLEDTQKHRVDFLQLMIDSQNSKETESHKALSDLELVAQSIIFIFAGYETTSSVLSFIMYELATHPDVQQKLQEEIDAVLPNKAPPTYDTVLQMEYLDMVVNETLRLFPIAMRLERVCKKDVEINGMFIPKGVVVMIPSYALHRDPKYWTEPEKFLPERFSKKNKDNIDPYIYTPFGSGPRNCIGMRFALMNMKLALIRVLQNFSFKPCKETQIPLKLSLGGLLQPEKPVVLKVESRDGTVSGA

## C=CC(=O)N[C@H]1CC[C@H](n2c(NC(=O)c3cccc(C(F)(F)F)c3)nc3cc(C)ccc32)CC1
[1]
  IC50: > 50000 nM
[2]
  IC50: > 50000 nM

## C=CC(=O)Nc1cccc(Nc2nc(Nc3ccc(N4CCN(C(C)=O)CC4)cc3OC)ncc2C(F)(F)F)c1 [ROCILETINIB]
[3]
  IC50: 9.5 nM

## Cc1cc(C(=O)Nc2nc3cccc(Cl)c3n2[C@@H]2CCCCN(C(=O)/C=C/CN(C)C)C2)ccn1
[4]
  Drug metabolism: < 5%

## C=CC(=O)N1CC(n2c(NC(=O)c3cccc(C(F)(F)F)c3)nc3cc(C)ccc32)C1
[1]
  IC50: > 50000 nM
[2]
  IC50: > 50000 nM

## Cc1cccc2nc(NC(=O)c3cccc(C(F)(F)F)c3)n([C@H]3CC[C@H](O)CC3)c12
[5]
  IC50: 5270 nM
[6]
  IC50: 90 nM
[7]
  IC50: 680 nM

## C=CC(=O)NCCCn1c(NC(=O)c2cccc(C(F)(F)F)c2)nc2cc(C)ccc21
[1]
  IC50: > 50000 nM
[2]
  IC50: 50 nM
[8]
  IC50: 525 nM
[3]
  IC50: 1650 nM

## C=CC(=O)N1CCC(n2c(NC(=O)c3cccc(C(F)(F)F)c3)nc3cc(C)ccc32)C1 (centres undefined)
[1]
  IC50: > 50000 nM
[2]
  IC50: > 50000 nM

## Cc1cccc2nc(NC(=O)c3cccc(C(F)(F)F)c3)n([C@@H]3CCCCN(C(=O)/C=C/CN(C)C)C3)c12
[9]
  IC50: 16700 nM
[10]
  solubility: 10.5 µM (≈ 5.54 µg/mL)
[11]
  IC50: 22200 nM
[4]
  Drug metabolism: < 5%
[12]
  microsomal CLint: 49 µL/min/mg
[8]
  IC50: 2.18 nM
[3]
  IC50: 12.4 nM
[13]
  bioavailability: 40%
[14]
  IC50: 351 nM
[15]
  IC50: 17600 nM
[16]
  AUC: 4.39 µM·h
[17]
  IC50: 45.9 nM
[18]
  microsomal CLint: 233 µL/min/mg
[19]
  clearance: 57.2 mL/min/kg

## C=CC(=O)N(C)c1cccc(-n2c(NC(=O)c3cccc(C(F)(F)F)c3)nc3cc(C)ccc32)c1
[1]
  IC50: 22300 nM
[2]
  IC50: 10 nM
[8]
  IC50: 181 nM
[3]
  IC50: 268 nM
[14]
  IC50: > 10000 nM

## C=CC(=O)Nc1ccc(-n2c(NC(=O)c3cccc(C(F)(F)F)c3)nc3cc(C)ccc32)cc1
[1]
  IC50: > 50000 nM
[2]
  IC50: > 50000 nM

## C=CC(=O)N[C@H]1CCCC[C@H]1n1c(NC(=O)c2cccc(C(F)(F)F)c2)nc2cc(C)ccc21 (racemic)
[1]
  IC50: > 50000 nM
[2]
  IC50: > 50000 nM

## Cc1cc(C(=O)Nc2nc3cccc(C)c3n2[C@@H]2CCCCN(C(=O)/C=C/CN(C)C)C2)ccn1
[9]
  IC50: > 25000 nM
[10]
  solubility: > 175 µM
[11]
  IC50: > 25000 nM
[20]
  Time: <= 14 hr
[4]
  Drug metabolism: < 5%
[21]
  T/C: -65%
[12]
  microsomal CLint: 26 µL/min/mg
[22]
  T/C: -6%
[8]
  IC50: 2.11 nM
[23]
  Activity: -5%
[3]
  IC50: 1.01 nM
[24]
  Activity: -1.1%
[13]
  bioavailability: 34%
[14]
  IC50: 68 nM
[15]
  IC50: > 25000 nM
[16]
  AUC: 3.53 µM·h
[17]
  IC50: 3.05 nM
[18]
  microsomal CLint: 62 µL/min/mg
[19]
  clearance: 68.5 mL/min/kg

## C=CC(=O)N1CCCC(n2c(NC(=O)c3cccc(C(F)(F)F)c3)nc3cc(C)ccc32)C1 (centres undefined)
[1]
  IC50: > 50000 nM
[2]
  IC50: 20 nM
[8]
  IC50: 24.7 nM
[3]
  IC50: 153 nM
[14]
  IC50: > 10000 nM
[17]
  IC50: 421 nM

## C=CC(=O)N[C@H]1CC[C@@H](n2c(NC(=O)c3cccc(C(F)(F)F)c3)nc3cc(C)ccc32)CC1
[1]
  IC50: > 50000 nM
[2]
  IC50: > 50000 nM

## CN(C)C/C=C/C(=O)Nc1cc2c(Nc3ccc(F)c(Cl)c3)ncnc2cc1O[C@H]1CCOC1 [AFATINIB]
[4]
  Drug metabolism: 60%
[25]
  T/C: 38%
[26]
  Activity: -2.4%
[27]
  Time: <= 14 hr
